# Data taken from article PMC10753549 (ACS Omega, 2023).
# Where a name gives a salt, the structure may show the parent alone.
# Tests used:
# [1] = tested on: brine shrimp (Artemia salina); assay: Brine shrimp lethality bioassay
# [2] = tested on: NS2B-NS3 protease; conditions: NS2B-NS3 inhibitors; cited from earlier work
# [3] = tested on: ZIKV NS3 protease; conditions: read-out: IC50 (viral protease); ref Pathak et al. (2020) [49]; cited from earlier work
# [4] = tested on: Zika virus strain MR766; assay: Anti-ZIKV viral immunofluorescence assay in Vero cells; assay type: cell-based, Zika virus (MR766 Africa lineage)
# Procedure, shortened: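 Vero cells kept in DMEM with 10% FBS, 1% penicillin/streptomycin and 2 mM L-glutamine. They were pretreated with test compound at ten concentrations, then infected with MR766 virus stock grown in C6/36 mosquito cells (5 μL inoculum per well). After 24 h the cells were fixed in 4% paraformaldehyde and read by immunofluorescence. Mycophenolic acid was the positive control. EC50 came from 10-point dose–response curves in triplicate. CC50 was measured in uninfected Vero cells, and SI = CC50/EC50.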
# [5] = Cytotoxicity assay on Vero cells; assay type: cell-based; conditions: African green monkey, virus-uninfected Vero cells, CC50 (50% cytotoxic concentration), 10-point dose–response curves in triplicate
# Procedure, shortened: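 Vero cells were grown in DMEM with 10% FBS, 1% penicillin/streptomycin and 2 mM L-glutamine. Virus-uninfected cells were exposed to test compound at ten concentrations. CC50 was calculated from the 10-point dose–response curves, run in triplicate.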
# [6] = tested on: ZIKV; conditions: read-out: EC50 (anti-ZIKV); in vitro assays; ref Pathak et al. (2020) [49]; cited from earlier work
compound,measurement,setting,value
"CN1[C@@H]2CC[C@H]1C[C@@H](OC(=O)C(CO)c1ccccc1)C2 (stereo partly shown) [Atropine SO4, Atropine sulfate monohydrate]",nauplii mortality,[1]; after 24 h,below 20%
CC(C)C[C@H]1C(=O)N2CCC[C@H]2[C@]2(O)O[C@](NC(=O)[C@@H]3C=C4c5cccc6[nH]c(Br)c(c56)C[C@H]4N(C)C3)(C(C)C)C(=O)N12 [bromocriptine],IC50,[2],21.6 µM
CO[C@@H]1[C@@H](OC(N)=O)[C@@H](O)[C@H](Oc2ccc3c(O)c(NC(=O)c4ccc(O)c(CC=C(C)C)c4)c(=O)oc3c2C)OC1(C)C [novobiocin],IC50,[2],14.2 µM
erythrosine B,IC50,[2],1.7 µM
COc1ccc2c(O[C@@H]3C[C@H]4C(=O)N[C@]5(C(=O)NS(=O)(=O)C6CC6)C[C@H]5/C=C\CCCCN(C)C(=O)[C@@H]4C3)cc(-c3nc(C(C)C)cs3)nc2c1C [simeprevir],IC50,[3],2.6 µM
"COc1c(C)c2c(c(O)c1C/C=C(\C)CCC(=O)O)C(=O)OC2 [MPA, mycophenolic acid]",SI: Selectivity index (CC50/EC50),[4]; ZIKV MR766 / Vero cells,>1063
same,EC50,"[4]; Zika virus, Vero, 24 h, read-out: EC50 (median effective concentration)",0.94 µM
same,CC50,[5],> 1000 µM
C=C[C@@H]1C[C@]1(NC(=O)[C@@H]1C[C@@H](Oc2ncc(OC)c3ccc(Cl)cc23)CN1C(=O)[C@@H](NC(=O)OC(C)(C)C)C(C)(C)C)C(=O)NS(=O)(=O)C1CC1 [asunaprevir],IC50,[3],6 µM
same,EC50,[6],4.7 µM
"COc1ccc2cc3[n+](cc2c1OC)CCc1cc2c(cc1-3)OCO2 [Berberine chloride, berberine chloride]",nauplii mortality,"[1]; at 125 μg/mL, 24 h",all the nauplii were dead
same,LD50 (median lethal dose),"[1]; brine shrimp nauplii, 24 h, probit analysis of 6-point dose (16–500 μg/mL)",27.0 µg/mL
Oc1cccc(-c2c3nc(c(-c4cccc(O)c4)c4ccc([nH]4)c(-c4cccc(O)c4)c4nc(c(-c5cccc(O)c5)c5ccc2[nH]5)CC4)C=C3)c1 [temoporfin],IC50,[2],1.1 µM
